# Screening data from PubChem.
# Compounds with a hit are over-represented: about 5.7% of the library has one in this group of screens.
# CSC inhib: cancer stem cell inhibition; cancer stem cell-like cells viability, luminescence; inhibition, % at 7.5 µM; hit rate 1.1% among 300,000; in the data active means inhibition above about 75%; inconclusive means no clear call, values can overlap the other calls; tested in HMLE shEcad cells
# T cruzi inh: T. cruzi replication inhibition. T. cruzi beta-gal in NIH3T3, luminescence, 90 h. inhibition, % (test concentration not listed). hit rate 1.4% among 300,000;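 active means mean inhibition across valid replicates above about 55%, limit read from the data; inconclusive means mean below that limit but half or more replicates reach it; inactive means mean below it, under half of replicates reach it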;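 further: signal also drops with host cell toxicity which is not excluded here; 0% = plate median of DMSO wells and 100% = zero luminescence signal; higher percent means less beta-gal luminescence so fewer parasites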
#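 Assay system: NIH/3T3 host cells with β-galactosidase reporter T. cruzi; input: 5,000 host fibroblasts per well; compound: single 50 nL compound addition per well in DMSO; timing: ≥90 h infection period, 3 h prior cell attachment; measured by: GalScreen β-gal luminescence, detergent lysis, 60 min; evaluation: percent inhibition of parasite-derived β-gal signal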
# Beta apoptosis: beta cell apoptosis inhibition | INS-1E cytokine-induced death, ATP luminescence, 48 h; percent of positive-control rescue, neutral wells zero | hit rate 0.8% among 300,000 | AID 435005 | protection from apoptosis, % (concentration not given with the values);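 active means Every replicate reaches about 75%, or at least half do and their mean reaches it too, limit read from the data; inconclusive means At least half of replicates reach the limit but their mean does not; inactive means Under half of replicates reach the limit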;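 further: 0% = cytokine-treated negative control wells and 100% = positive control rescue; higher means more ATP so stronger rescue from cytokine killing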
# Mdm2-MdmX inh: disrupts the human Mdm2-MdmX interaction; O15151+Q00987; SaOS-2 split-luciferase Mdm2/MdmX complementation, luminescence; inhibition, % at 8 µM; hit rate 3% among 330,000;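 active means inhibition of at least 50% at 8 µM in the primary screen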
# Target sequence (O15151 whole entry, looked up): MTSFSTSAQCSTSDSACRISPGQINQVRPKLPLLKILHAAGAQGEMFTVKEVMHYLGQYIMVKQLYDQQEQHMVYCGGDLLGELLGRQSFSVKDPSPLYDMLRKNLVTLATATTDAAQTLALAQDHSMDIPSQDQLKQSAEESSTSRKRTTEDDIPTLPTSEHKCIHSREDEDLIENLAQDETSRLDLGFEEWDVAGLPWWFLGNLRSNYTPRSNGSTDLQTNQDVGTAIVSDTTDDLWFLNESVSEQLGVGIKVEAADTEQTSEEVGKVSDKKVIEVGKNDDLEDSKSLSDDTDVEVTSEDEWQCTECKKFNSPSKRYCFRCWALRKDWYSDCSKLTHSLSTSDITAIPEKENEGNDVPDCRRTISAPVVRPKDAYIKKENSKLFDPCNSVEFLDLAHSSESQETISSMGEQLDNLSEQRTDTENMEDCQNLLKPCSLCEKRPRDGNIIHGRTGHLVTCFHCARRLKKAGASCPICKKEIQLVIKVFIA
# Target sequence (Q00987 whole entry, looked up): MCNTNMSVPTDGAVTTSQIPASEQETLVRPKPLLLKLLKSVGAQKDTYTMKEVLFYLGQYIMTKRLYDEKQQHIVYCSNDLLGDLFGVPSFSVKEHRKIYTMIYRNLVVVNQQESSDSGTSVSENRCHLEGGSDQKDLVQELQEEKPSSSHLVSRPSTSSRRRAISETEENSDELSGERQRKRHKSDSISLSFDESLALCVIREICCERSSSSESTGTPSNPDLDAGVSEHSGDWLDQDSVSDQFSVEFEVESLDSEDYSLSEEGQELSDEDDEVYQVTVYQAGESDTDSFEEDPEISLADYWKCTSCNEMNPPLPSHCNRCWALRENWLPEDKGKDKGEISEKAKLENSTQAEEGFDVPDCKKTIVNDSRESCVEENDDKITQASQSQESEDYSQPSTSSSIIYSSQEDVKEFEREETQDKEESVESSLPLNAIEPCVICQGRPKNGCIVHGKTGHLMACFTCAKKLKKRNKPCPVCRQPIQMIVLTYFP
# Calb FLC: C. albicans growth modulation with fluconazole; hit rate 0.57% among 300,000; growth inhibition, % (test concentration not listed); C. albicans CaCi-2 (fluconazole-resistant clinical isolate) + fluconazole, Alamar Blue growth, 48 h;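 active means growth inhibition above about 58% in most replicates, limit read from the data, passing the limit was not always enough; inconclusive means exactly half the replicates above a set limit; inactive means most replicates below a set limit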;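 further: all wells also contain fluconazole at 8 µg/ml as a sub-toxic cotreatment; 0% = median of DMSO wells and 100% = median of geldanamycin control wells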
# SKKanGAS inh: SKKanGAS growth inhibition. AID 1662. hit rate 1.3% among 300,000. S. pyogenes SKKanGAS, kanamycin growth, BacTiter-Glo, 6 h. inhibition, % at 7.5 µM;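 active means mean replicate score, as percent of positive control median, at least 50; inconclusive means mean below 50 but one replicate at or above 50; inactive means mean and every replicate below 50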;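 further: strain carries kanamycin resistance gene driven by streptokinase promoter and grows in 40 µg/ml kanamycin; loss of luminescence reflects streptokinase promoter inhibition or plain growth inhibition; 0% = median of DMSO wells and 100% = positive control at its reference dose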
# Numbers without * were called inactive; ? = inconclusive; nt = no result given.
SMILES,CSC inhib,T cruzi inh,Beta apoptosis,Mdm2-MdmX inh,Calb FLC,SKKanGAS inh
CC(=O)SC(C[N+](=O)[O-])c1cn(C(C)=O)c2ccccc12 (stereo unspecified),-2.3,-12.0,2.2,20.8,111.6*,2.5
C/C(N)=C(/C#N)C(=O)CSc1nc2scc(-c3ccc(F)cc3)c2c(=O)n1C,9.9,1.3,3.2,32.0,60.4,70.4*
O=c1nc(N/N=C/c2ccccn2)cn[nH]1,81.9*,-19.6,60.6,11.2,106.3*,-6.8
CN(C)CCNC(=O)c1cc(Sc2ccc(F)cc2)nc2ccccc12,5.9,65.0*,1.2,15.7,-27.4,-1.4
CCOc1ccc(NS(=O)(=O)c2coc(C(N)=O)c2)cc1,-13.8,-6.2,0.4,9.3,-8.0,-3.3
CCCc1nnc(NC(=O)c2c(O)c3cccc4c3n(c2=O)CCC4)s1,28.8,-18.0,5.3,-0.9,0.3,87.3*
Cc1ccc(C)c(OCCC(=O)OCC(=O)NNC(=O)c2ccccc2)c1,nt,nt,-5.3,26.2,nt,nt
Cc1[nH]c(-c2ccc(F)cc2)cc1C(=O)N1CCN(c2ccc(Cl)cc2)CC1,21.6,7.8,-7.2,42.6,0.6,53.6*
CC1=CC(C)(C)n2c(O)c(N=N)c3c(C)c(C)cc1c32,3.6,9.9,-0.5,-23.6,2.6,67.7*
CC(=O)C(Cc1ccccc1)NC(=O)CN1c2cccc3cccc(c23)S1(=O)=O (stereo unspecified),-9.4,nt,1.9,28.7,nt,nt
O=C(CCC1CCCN(Cc2ccncc2)C1)NCc1ccc(F)c(F)c1 (stereo unspecified),31.4,56.5*,nt,-9.7,-8.4,-0.3
N=C1/C(=C/c2cccs2)C(=O)N=C2SN=C(SCc3ccccc3)N12,6.1,-3.9,3.6,-7.6,19.1,81.1*
COc1ccc(CC2(CO)CCN(CC3=Cc4cc(Cl)ccc4OC3)CC2)cc1,-1.6,65.6*,115.3*,37.5,9.7,0.2
Cc1ccc(/C=C/C(=O)c2ccccc(=O)c2O)cc1C,96.7*,58.8*,22.5,nt,99.3*,96.9*
COc1cc([N+](=O)[O-])cc(/C=N/NC(=O)c2cncc(Br)c2)c1O,2.7,-6.6,-3.4,30.5,-0.5,93.9*
O=C(CC1SC(N2CCCC2)=NC1=O)Nc1ccc(C(=O)NCc2ccc(F)cc2)cc1 (stereo unspecified),nt,nt,nt,-0.2,nt,nt
O=C(NCCc1ccc2c(c1)OCCO2)c1ccccn1,9.5,-4.6,-3.6,-30.6,-2.4,-0.9
Cc1ccccc1NC(=O)c1[nH]cnc1C(=O)NN,-8.0,-9.6,-2.7,-23.4,14.2,-3.0
CCC(CO)Nc1ccc(-c2n[nH]c(=O)c3ccccc23)cc1[N+](=O)[O-] (stereo unspecified),1.2,-4.5,1.7,15.8,7.3,2.4
CN(C)c1ccc(-c2cc([C@H]3[C@@H]4C=CCC[C@@]4(C)C(=O)N3Cc3ccccc3)ccc2F)cc1,103.7*,39.5,-0.6,31.1,13.5,30.4
Cc1ccc(NC(=O)CCc2nnc3ccc(N4CCC(C)CC4)nn23)nc1,-10.3,7.7,3.4,14.3,?,-0.6
Cc1ccc(S(=O)(=O)Nc2ccc(O)c3ncccc23)cc1,29.3,44.2,48.7,26.9,99.4*,-0.2
N=c1c2c(-c3ccccc3)c(-c3ccccc3)n(Cc3ccco3)c2ncn1CCCn1ccnc1,37.6,64.3*,5.7,nt,21.0,4.0
COc1ccccc1NC(=O)N(CCN1CCOCC1)Cc1cc2cc(C)cc(C)c2[nH]c1=O,-8.5,5.0,-8.8,13.8,7.4,-1.4
COc1ccc(NC(=O)[C@H](C)NC(=O)[C@@H]2Cc3ccccc3CN2C(=O)OC(C)(C)C)cc1,-2.3,-3.9,1.6,9.1,-13.6,4.8
COC(=O)C1=C(C)N(CC2CC2)C(=NCc2cccc(Cl)c2)N[C@H]1c1ccccc1,-20.4,24.9,nt,44.9,27.1,5.0
Cc1cc(C)c2c(C)[nH]nc2n1,43.5,-8.7,161.5*,10.7,1.9,4.3
CCOC(=O)c1c(NC(=O)c2ccc(Br)o2)sc(C)c1CC,6.3,17.7,5.6,25.9,2.2,14.6
COc1ccc(CNS(=O)(=O)c2ccc3c(c2)N(C(C)=O)CC(C)S3)cc1 (stereo unspecified),-17.5,0.1,13.5,32.2,-22.8,-2.1
